Results on 25 compounds are retold here after PubChem BioAssay AID652000 (Sanford-Burnham Center for Chemical Genomics, 2013).

The whole screen tested about 2,400 compounds, of which fewer than 10 were called active. The list is a sample of the results. Values without a mark were called inactive.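 How the source made its calls: active means activation of at least 50%; inactive means the rest.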

Sequence of G-protein coupled receptor 183 (Homo sapiens) (P32249 whole entry, looked up): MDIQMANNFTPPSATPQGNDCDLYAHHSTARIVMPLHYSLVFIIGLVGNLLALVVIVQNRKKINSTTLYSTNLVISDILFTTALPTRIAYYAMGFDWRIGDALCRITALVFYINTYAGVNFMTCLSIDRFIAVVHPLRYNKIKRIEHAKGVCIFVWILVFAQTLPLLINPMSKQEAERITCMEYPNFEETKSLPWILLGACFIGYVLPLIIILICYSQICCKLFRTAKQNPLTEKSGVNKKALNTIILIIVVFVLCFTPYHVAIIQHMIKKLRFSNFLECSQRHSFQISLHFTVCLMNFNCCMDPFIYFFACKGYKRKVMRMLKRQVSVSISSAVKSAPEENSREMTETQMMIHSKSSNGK

The test addresses G-protein coupled receptor 183 (Homo sapiens) (UniProt P32249). The test can be described thus: EBI2 agonist activity of antagonist hits, confirmation, counter-screen for EBI2 antagonist project, cell-based, single concentration, agonist mode, luminescence (AID 652000). The conditions noted are these: EBI2-expressing cells, 60 min, at 5 µM, stronger effect = higher value, 0% vehicle, 100% 7α,25-dihydroxycholesterol control. In a few lines:
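System: beta-arrestin recruitment reporter cells, agonist mode. Amount: 1500 cells in each well. Probe or stimulus: no added oxysterol for test compounds. Compound: single concentration, 2.5 nL of 10 mM stock. Timing: 37°C overnight seeding and 60-min compound, 25°C dark 60-min detection. Signal: luminescence. Benchmarks: 7alpha,25-OHC positive control.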
Background: A counterscreen serves to expose hits that act by an unwanted route or on another target.
`COc1ccc(-n2c(Cc3cccn3C)nnc2SCC(=O)Nc2cc(C)cc(C)c2)cc1`: the activation is 0.66%.

With `COc1ccc([C@H]2CC(=O)C=C(/C=C/c3ccc(Cl)cc3)C2)cc1`, the activation was -0.43%.

In the case of `COc1ccccc1CCNC(=O)C1CCN(C(=O)/C=C/c2ccccc2)CC1`, the activation is -0.16%.

As for `COc1ccc(C(c2nnnn2C2CCCC2)N2CCN(C/C=C/c3ccccc3)CC2)cc1` (stereo not given), the activation was -0.25%.

Regarding `CN1CCc2ccccc2C1Cc1ccccc1NC(=O)c1sc2ccccc2c1Cl` (stereo not given), the activation is -0.98%.

Consider `Cc1ccc(-n2ncc3c(=O)n(-c4ccc(C)c(C)c4)c(-c4ccco4)nc32)cc1`, for which the activation was -1.66%.

On to `O=C(Nc1ccc(S(=O)(=O)N2CCCCC2)cc1)C1CC(=O)N(c2ccc(F)cc2)C1` (stereo not given), for which the activation is 0.98%.

For `O=C(c1cc(=O)c2ccccc2o1)N1CCN(c2ccccc2)CC1`, the activation was 2.48%.

In the case of `CCCC1CCC(=NNC(=S)NCCc2ccccc2)CC1` (stereo not given), the activation was -1.07%.

In the case of `Cc1cccc(N=C2NC(=O)/C(=C/c3cn(C)c4ccccc34)S2)c1`, the activation was -0.07%.

Regarding `COc1ccc(-c2cc(NC=O)c3ncc(-c4cccc(C(=O)N(C)C)c4)n3c2)c(OC)c1`, the activation is -1.02%.

Turning to `Cc1ccc(CSCCNC(=O)CN(c2ccc(F)cc2)S(C)(=O)=O)cc1`, the activation is 0.84%.

For `CC(C)N(Cc1ccccc1)C(=S)Nc1ccc(OC(F)F)cc1`, the activation is 0.07%.

Turning to `CC(C)Cc1ccc(-c2cc3nc(NCc4cccc(Cl)c4)ccn3n2)cc1`, the activation was -1.2%.

In the case of `CCOC(=O)N1CCN(C(=O)CSc2ccc(Cl)cc2)CC1`, the activation was 2.07%.

Consider `Cc1ccc(SCC(=O)N2CCN(c3ccc(F)cc3)CC2)cc1`, for which the activation is 4.12%.

Take `CC(=O)/C(=N\Nc1ccc(Cl)cc1Cl)Sc1cccc2cccnc12`: the activation was -1.34%.

Take `O=C(NCc1ccc(Cl)cc1)c1cc(=O)nc2sc(-c3ccccc3)nn12`: the activation is -0.48%.

For the compound `COc1ccc(OC)c(C(=O)c2coc3ccc(O)c(CN4CCOCC4)c23)c1`, the activation is 0.62%.

Turning to `O=C(/C=C/c1cccc(C(F)(F)F)c1)N1CCN(c2ccccn2)CC1`, the activation was -0.93%.

As for `Cc1cccc(OCC(O)CN2CCN(S(=O)(=O)c3ccc(C)cc3C)CC2)c1` (stereo not given), the activation was -0.98%.

As for `COc1ccc(-c2cn(-c3ccc(OC)cc3)c(=S)[nH]2)cc1`, the activation is 1.66%.

Regarding `O=C(CSc1ccccc1)Nc1cc(Cl)ccc1Oc1ccccc1`, the activation is -1.48%.

For the compound `CCC(C)(C)NC(=O)c1cc([N+](=O)[O-])ccc1N1CCCCC1`, the activation was -1.43%.

In the case of `CCOC(=O)N1CCN(C(=O)COc2ccc(Br)cc2)CC1`, the activation is 1.84%.
